High-throughput results: PubChem BioAssay, several laboratories
Beta apoptosis: inhibitors of cytokine-induced beta cell apoptosis, primary screen, luminescence | INS-1E cytokine-induced death, ATP luminescence, 48 h; percent of positive-control rescue, neutral wells zero | protection from apoptosis, % (no concentration beside the values) | hit rate 0.8% among 300,000;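 active = Every replicate reaches about 75%, or at least half do and their mean reaches it too, limit read from the data; inconclusive = At least half of replicates reach the limit but their mean does not; inactive = Under half of replicates reach the limit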;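 also: higher means more ATP so stronger rescue from cytokine killing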
SKKanGAS inh: S. pyogenes SKKanGAS growth inhibitors in kanamycin, primary screen, streptokinase expression inhibitor project, SKKanGAS strain, BacTiter-Glo luminescence. AID 1662, 2009. 6 h. inhibition, % at 7.5 µM. hit rate 1.3% among 300,000;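 active = mean replicate score, as percent of positive control median, at least 50; inconclusive = mean below 50 but one replicate at or above 50; inactive = mean and every replicate below 50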;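 also: strain carries kanamycin resistance gene driven by streptokinase promoter and grows in 40 µg/ml kanamycin; loss of luminescence reflects streptokinase promoter inhibition or plain growth inhibition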
CSC inhib: cancer stem cell viability inhibitors, primary screen, luminescence | cancer stem cell-like cells viability | inhibition, % at 7.5 µM | hit rate 1.1% among 300,000 | AID 2717, 2010; in the data active = inhibition above about 75%; inconclusive = no clear call, values can overlap the other calls; tested in HMLE shEcad cells
UPR CHOP act: activators of apoptotic CHOP UPR arm, primary screen, cell-based, CHO-CHOP luciferase reporter, luminescence, uHTS. activation, % at 10 µM. hit rate 0.34% among 330,000. AID 449763, 2010. UPR activation; percent of tunicamycin response over DMSO baseline;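 active = at 10 µM dose, activation of 40% or more, normalized to positive control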
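Dosing – one dose, 10 µM in 0.5% DMSO · System – CHO-CHOP cells, stable luciferase reporter of PERK-eIF2a-CHOP signalling · Input – 500 cells/well · Control set – tunicamycin 10 µg/mL final as positive, DMSO-only wells as negative · Timing – 6 h compound treatment, 37 °C · Measure – % activation vs tunicamycin · Technique – luminescence read with Steady-Glo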
UPR XBP1 act: activators of adaptive XBP1 UPR arm, primary screen, cell-based, CHO-XBP1 luciferase reporter, luminescence, uHTS. hit rate 0.33% among 330,000. activation, % at 20 µM. AID 463104, 2010. IRE1-XBP1 UPR activation; percent of tunicamycin response, DMSO as zero;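 active = versus positive control, 20 µM dose yields 30% or more activation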
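assay system = CHO-XBP1 luciferase reporter cells | amount = 1000 cells/well | buffer or medium = F12 plus 10% FBS | compound dosing = single point, 20 µM final compound, 1% DMSO | incubation = 16-18 h cell attachment at 37 °C, then 6 h compound exposure | detection = Steady-Glo luminescence read | controls = tunicamycin 10 µg/mL and vehicle-only wells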
Mdm2-MdmX inh: inhibitors of human Mdm2-MdmX association, primary screen, cell-based, luminescence, split luciferase, SaOS-2, uHTS. Protein Mdm4 (Homo sapiens) + E3 ubiquitin-protein ligase Mdm2 (Homo sapiens), …. SaOS-2 split-luciferase Mdm2/MdmX complementation. inhibition, % at 8 µM. hit rate 3% among 330,000;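 active = inhibition of at least 50% at 8 µM in the primary screen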
Target sequence (O15151 whole entry, looked up): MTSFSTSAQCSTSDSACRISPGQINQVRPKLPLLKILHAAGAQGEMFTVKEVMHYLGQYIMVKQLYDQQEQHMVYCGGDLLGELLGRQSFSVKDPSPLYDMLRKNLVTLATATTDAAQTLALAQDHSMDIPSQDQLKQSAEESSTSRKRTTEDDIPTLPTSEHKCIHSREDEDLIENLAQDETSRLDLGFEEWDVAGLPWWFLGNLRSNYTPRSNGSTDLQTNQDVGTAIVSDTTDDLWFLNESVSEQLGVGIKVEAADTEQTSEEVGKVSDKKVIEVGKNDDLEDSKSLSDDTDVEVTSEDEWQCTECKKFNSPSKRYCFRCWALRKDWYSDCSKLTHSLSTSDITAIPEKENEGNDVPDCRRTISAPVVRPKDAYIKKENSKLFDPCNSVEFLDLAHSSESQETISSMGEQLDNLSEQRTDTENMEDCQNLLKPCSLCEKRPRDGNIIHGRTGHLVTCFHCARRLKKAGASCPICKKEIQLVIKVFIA
Target sequence (Q00987 whole entry, looked up): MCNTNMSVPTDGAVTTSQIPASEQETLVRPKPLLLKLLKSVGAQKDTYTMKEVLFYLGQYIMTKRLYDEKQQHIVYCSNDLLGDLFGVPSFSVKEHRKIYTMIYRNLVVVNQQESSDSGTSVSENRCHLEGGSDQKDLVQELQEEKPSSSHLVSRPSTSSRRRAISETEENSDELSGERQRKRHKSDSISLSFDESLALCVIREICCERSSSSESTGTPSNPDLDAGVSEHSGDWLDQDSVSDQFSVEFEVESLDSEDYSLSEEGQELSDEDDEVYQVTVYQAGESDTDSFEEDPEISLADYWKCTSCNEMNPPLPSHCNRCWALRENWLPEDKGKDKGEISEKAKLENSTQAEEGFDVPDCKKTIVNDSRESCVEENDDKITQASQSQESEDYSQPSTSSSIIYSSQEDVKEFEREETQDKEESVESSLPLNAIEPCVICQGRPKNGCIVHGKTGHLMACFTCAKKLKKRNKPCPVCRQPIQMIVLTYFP
Each line names hits and unclear results; the compound was inactive in the other large screens. Compounds with a hit are over-represented: about 4.8% of the library has one in this group of screens.

CCC(NC(=S)NC1CCCCC1)c1ccc(C(C)C)cc1 (stereo not given)	SKKanGAS inh 65
O=C(O)c1ccccc1C(=O)NNc1ccc(Cl)cc1	CSC inhib 91.1
CCCCN(C)CCNC(=O)CN1C(=O)CSc2ccc(S(=O)(=O)N3CCOCC3)cc21	none
Cc1ccc(/C=C2/Sc3ccc(C(=O)N4CCN(c5ccccn5)CC4)cc3NC2=O)cc1	SKKanGAS inh 67.1
O=C(/C=C/c1ccccc1)NNc1ccc(Cl)cc1	CSC inhib 96.2
CC(C)N(C(=O)[C@H]1C[C@H](CC(=O)NCCN2CCOCC2)C(=O)N2CCc3c([nH]c4cc(-c5ccco5)ccc34)[C@]12C)C(C)C	none (no result: Beta apoptosis, SKKanGAS inh, CSC inhib)
CCCCN1C(=O)Cc2c1nc(N)c1c(N)nc(N(CCC)CCC)c(C#N)c21	none (no result: UPR CHOP act, UPR XBP1 act, Mdm2-MdmX inh)
O=C(Nc1nc(-c2ccccn2)cs1)C1CC1	SKKanGAS inh 51
Fc1cccc2sc(Nc3nnc(-c4ccco4)o3)nc12	SKKanGAS inh 72
CCN(CC)S(=O)(=O)c1ccc(N2CCOCC2)c(NC(=O)c2ccc(F)cc2)c1	none
COc1ccc(-c2cc(C#N)nc(Oc3ccc(Cl)cc3)n2)cc1	none
Cc1cc(OC(C)C(=O)NCC2CCCO2)cc(C)c1Cl (stereo not given)	none
O=C(NCc1ccccc1F)C1CCCN1S(=O)(=O)c1ccc(Cl)cc1 (stereo not given)	none
CC(N)=Nc1ccc([N+](=O)[O-])cc1	none
O=C(O)c1cccc(S(=O)(=O)N2CCN(Cc3ccc4c(c3)OCO4)CC2)c1	none (no result: CSC inhib)
O=C(Nc1nc(-c2ccc(-c3ccccc3)cc2)cs1)C1CCCO1 (stereo not given)	SKKanGAS inh 64
COc1ccccc1C(=O)NC(CCSC)C(=O)NNC(=O)c1ccccc1O (stereo not given)	none (no result: SKKanGAS inh)
CCC1CCCCN1C(=S)NC(=O)c1cccc([N+](=O)[O-])c1 (stereo not given)	SKKanGAS inh 53
Cc1c(C(=O)NN2CCCCC2)nn(-c2ccc(Cl)cc2Cl)c1-c1ccc(I)cc1	CSC inhib 101.0 (no result: UPR CHOP act, UPR XBP1 act, Mdm2-MdmX inh)
C/C(=N\Nc1nc(C)cc(-c2ccccc2)n1)c1ccc(O)cc1	Beta apoptosis 83
Cc1cc(N2C(=O)C(O)=C(C(=O)c3cc4ccccc4o3)C2c2ccc(Br)cc2)no1 (stereo not given)	SKKanGAS inh 87
COc1ccc(CCNc2ncnc3sccc23)cc1OC	Beta apoptosis 111
COC(CN(C(=O)CCl)C(C(=O)NC1CCCCC1)c1ccc(Cl)cc1)OC (stereo not given)	none (no result: Beta apoptosis, CSC inhib)
O=C(Nc1nnc(-c2ccc3c(c2)OCCO3)o1)c1ccc(Cc2ccccc2)cc1	SKKanGAS inh 102 (no result: Beta apoptosis, CSC inhib)
CC(C)(C)c1ccc(Cn2nnc3c(=O)[nH]c(C4CCCN(C(=O)c5cccs5)C4)nc32)cc1 (stereo not given)	CSC inhib 79
Cc1ccc(C(=O)NNC(=S)NC(=O)c2ccccc2)cc1	SKKanGAS inh 99.1 (no result: Beta apoptosis)
CC(=O)c1cc(CC=C(C)C)c(O)c(CC=C(C)C)c1O	none
OC(c1ccc(OCc2ccccc2)cc1)c1nnc(-c2ccccc2)o1 (stereo not given)	SKKanGAS inh 57.1
CC(=O)Nc1ccc(-c2csc(NC(=O)Cc3ccccc3F)n2)cc1	CSC inhib 90.0
COc1c(N2CCN(C(=S)NCc3ccccc3)C(C)C2)c(F)cc2c(=O)c(C(=O)O)cn(C3CC3)c12 (stereo not given)	SKKanGAS inh 106 (no result: CSC inhib)
CCn1c(=O)c(C(=O)NCc2ccc(Cl)cc2)c(O)c2ccccc21	none (no result: Beta apoptosis, CSC inhib)
COc1ccc2cc(C(=O)N3CCN(Cc4ccc5c(c4)OCO5)CC3)[nH]c2c1	none
CC#CCN1c2ccccc2[C@]23C[C@@H](C(=O)OC)N(C(C)=O)C2=NC(C(=O)OC)=C(C(=O)OC)[C@H]13	none
O=C(NNc1c(Cl)cc(Cl)cc1Cl)c1cccc([N+](=O)[O-])c1	Beta apoptosis 113
O=C(Nc1nnc(-c2ccncc2)o1)c1ccccc1	none
CC(/C=C/C=C/c1ccccc1)=N/NC(=O)c1ccc2c(c1)OCCO2	SKKanGAS inh 60.6
